In ChEMBL document CHEMBL1146088 (J Med Chem, 2006):

What was measured:
Rattus norvegicus = species on record: Rattus norvegicus; assay: Metabolic stability in rat brain membrane assessed by inhibition of AEA hydrolysis; type: ADME
In short: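 Mixture extracted with 2 volumes CHCl3/CH3OH 2:1. [14C]ethanolamine in the aqueous phase counted by scintillation. Value is the concentration giving 50% inhibition of hydrolysis.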

[1] = molecular target: T1, Transient receptor potential cation channel subfamily V member 1 (Homo sapiens, UniProt Q8NER1); assay: Agonist activity on human recombinant TRPV1-mediated enhancement of intracellular calcium concentration in HEK293 cells; type: functional, cell-based
T1 sequence (Q8NER1 whole entry): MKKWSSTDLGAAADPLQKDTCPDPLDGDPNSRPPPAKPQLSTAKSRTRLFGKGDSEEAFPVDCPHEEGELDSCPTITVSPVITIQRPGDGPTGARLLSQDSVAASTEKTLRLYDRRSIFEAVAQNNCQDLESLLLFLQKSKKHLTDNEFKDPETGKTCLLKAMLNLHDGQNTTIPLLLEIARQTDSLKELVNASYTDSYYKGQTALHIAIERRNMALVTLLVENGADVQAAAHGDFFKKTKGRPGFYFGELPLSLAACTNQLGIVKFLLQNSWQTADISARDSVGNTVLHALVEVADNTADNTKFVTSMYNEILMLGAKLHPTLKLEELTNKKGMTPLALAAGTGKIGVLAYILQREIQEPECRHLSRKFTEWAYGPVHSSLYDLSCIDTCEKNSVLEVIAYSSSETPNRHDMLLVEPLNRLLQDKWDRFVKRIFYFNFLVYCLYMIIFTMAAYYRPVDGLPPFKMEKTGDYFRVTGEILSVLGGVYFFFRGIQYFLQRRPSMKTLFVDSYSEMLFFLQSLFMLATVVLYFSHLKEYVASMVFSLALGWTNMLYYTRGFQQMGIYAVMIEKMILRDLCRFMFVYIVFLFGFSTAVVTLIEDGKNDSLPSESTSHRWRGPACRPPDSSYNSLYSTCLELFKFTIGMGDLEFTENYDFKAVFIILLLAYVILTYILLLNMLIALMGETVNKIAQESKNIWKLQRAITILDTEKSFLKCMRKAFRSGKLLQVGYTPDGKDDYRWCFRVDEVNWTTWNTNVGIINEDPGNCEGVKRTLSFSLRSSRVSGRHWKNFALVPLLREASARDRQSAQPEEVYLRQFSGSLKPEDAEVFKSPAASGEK
In short: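 HEK-293 cells stably overexpressing human TRPV1, plated on poly-L-lysine the day before. Loaded 2 h at 25 °C with 4 µM Fluo-3 methyl ester (0.04% Pluronic), washed, trypsinized and resuspended in Tyrode pH 7.4. Stirred-cuvette fluorescence (ex 488/em 540 nm) at 25 °C, read before and after compound at various concentrations. EC50 is the concentration giving half-maximal stimulation.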

RBL-2H3 = assay: Inhibition of AEA uptake in RBL2H3 cells; type: functional, cell-based, Rattus norvegicus, Wistar
In short: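 RBL-2H3 cells incubated 5 min at 37 °C with [14C]AEA (2.4 µM, 10 000 cpm), with or without varying inhibitor concentrations. Medium extracted with CHCl3/CH3OH 2:1. Residual [14C]AEA in the lyophilized organic phase was measured by scintillation counting as an index of uptake.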

Cannabinoid receptor 2 = Cannabinoid receptor 2 (Homo sapiens, UniProt P34972); assay: Binding affinity to human recombinant CB2 receptor expressed in COS cells; type: cell-based
Chain of Cannabinoid receptor 2 (P34972 whole entry): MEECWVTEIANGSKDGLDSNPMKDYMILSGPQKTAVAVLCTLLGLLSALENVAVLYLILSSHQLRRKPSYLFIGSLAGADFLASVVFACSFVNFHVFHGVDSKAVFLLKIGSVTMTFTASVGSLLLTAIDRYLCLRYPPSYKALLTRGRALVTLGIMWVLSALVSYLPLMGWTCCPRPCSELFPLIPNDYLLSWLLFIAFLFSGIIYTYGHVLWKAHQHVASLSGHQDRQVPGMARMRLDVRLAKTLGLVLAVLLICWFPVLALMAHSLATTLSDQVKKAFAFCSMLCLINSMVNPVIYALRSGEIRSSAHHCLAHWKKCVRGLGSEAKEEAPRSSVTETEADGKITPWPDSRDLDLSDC

[2] = molecular target: T1, Transient receptor potential cation channel subfamily V member 1; assay: Maximal agonist activity on human recombinant TRPV1-mediated enhancement of intracellular calcium concentration in HEK293 cells at 10 uM; type: functional, cell-based
In short: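 Fluo-3-loaded HEK-293 cells overexpressing human TRPV1, in Tyrode pH 7.4 at 25 °C, fluorescence ex 488/em 540 nm. Compound at 10 µM. Peak rise in intracellular Ca2+ expressed as percent of the response to ionomycin (4 µM).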

Cannabinoid receptor 1 = Cannabinoid receptor 1 (Homo sapiens, UniProt P21554); assay: Binding affinity to human recombinant CB1 receptor expressed in COS cells; type: cell-based
Chain of Cannabinoid receptor 1 (P21554 whole entry): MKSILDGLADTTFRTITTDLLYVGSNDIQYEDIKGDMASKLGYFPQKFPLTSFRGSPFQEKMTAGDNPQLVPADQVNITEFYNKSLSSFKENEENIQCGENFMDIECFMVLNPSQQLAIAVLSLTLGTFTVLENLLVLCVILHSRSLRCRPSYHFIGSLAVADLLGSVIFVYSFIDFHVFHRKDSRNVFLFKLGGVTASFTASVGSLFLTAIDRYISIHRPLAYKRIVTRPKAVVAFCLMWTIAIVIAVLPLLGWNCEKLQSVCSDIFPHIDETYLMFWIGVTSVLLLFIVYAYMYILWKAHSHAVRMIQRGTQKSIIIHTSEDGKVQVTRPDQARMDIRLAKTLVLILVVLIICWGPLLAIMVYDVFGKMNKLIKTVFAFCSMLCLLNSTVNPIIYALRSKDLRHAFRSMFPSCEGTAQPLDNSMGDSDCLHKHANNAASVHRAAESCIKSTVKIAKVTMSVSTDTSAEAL

[3] = Rattus norvegicus, Brain, read-out: IC50
[4] = Rattus norvegicus, Wistar, RBL-2H3, read-out: IC50

IC50 (Rattus norvegicus) | EC50 ([1]; hek293) | IC50 (RBL-2H3; rbl-2h3) | Ki (Cannabinoid receptor 2; cos) | Ki (Cannabinoid receptor 1; cos) | Structure (SMILES) | IC50 (Rattus norvegicus; [3]) [µM] | EC50 ([1]; read-out: EC50) [µM] | IC50 (RBL-2H3; [4]) [µM] | Ki (Cannabinoid receptor 2; read-out: Ki) [µM] | Emax [2] [%] | Ki (Cannabinoid receptor 1; read-out: Ki) [µM]
 |  |  |  |  | CCCCC/C=C\C/C=C\C/C=C\C/C=C\CCCC(=O)NOCCO | 25 | 0.25 | > 25 | 0.081 | 58.5 | 0.47
Not Active | Not Active | Not Active | Not Active | Not Active | CCCCCCCCCCCCCCCC(=O)NCCO [PALMIDROL] |  |  |  |  |  | 
 |  |  |  |  | CCCCCCCC/C=C\CCCCCCCC(=O)N(O)CCO | > 50 | 0.4 | 20 | 5.4 | 53.5 | > 10
 |  |  |  |  | CCCCCCCCCCCCCCCC(=O)NOCCO | > 50 |  | > 25 | > 10 | 11.2 | > 10
 |  |  |  |  | CCCCCCCC/C=C\CCCCCCCC(=O)ONCCO | > 50 |  | > 25 | 8.6 | 14.3 | > 10
 |  |  |  |  | CCCCC/C=C\C/C=C\C/C=C\C/C=C\CCCC(=O)N(O)CCO | > 50 | 0.26 | > 25 | 1.9 | 55.3 | 3.9
 |  |  |  |  | CCCCCCCCCCCCCCCC(=O)ONCCO | > 50 |  | > 25 | > 10 | 1.8 | > 10
 |  |  |  |  | CCCCC/C=C\C/C=C\C/C=C\C/C=C\CCCC(=O)NCCO [ANANDAMIDE] | 19 | 0.49 | 14.5 |  | 54.7 | 
 |  |  |  |  | CCCCCCCCCCCCCCCC(=O)N(O)CCO | > 50 | 0.6 | > 25 | > 10 | 37 | > 10
 |  |  |  |  | CCCCCCCC/C=C\CCCCCCCC(=O)NCCO [OLEOYLETHANOLAMIDE] | 23 | 0.89 | 20 | > 10 | 50.1 | 1.1
 |  |  |  |  | CCCCC/C=C\C/C=C\C/C=C\C/C=C\CCCC(=O)ONCCO | > 50 |  | > 25 | 2.4 | 28 | 3.5
 |  |  |  |  | CCCCCCCC/C=C\CCCCCCCC(=O)NOCCO | > 50 | 0.32 | 22.5 | 3.8 | 50 | > 10
